From ChEMBL document CHEMBL4706499, “PTG-0861: A novel HDAC6-selective inhibitor as a therapeutic strategy in acute myeloid leukaemia” (Eur J Med Chem, 2020)
Active and inactive are the calls of the source. No cut-off for these calls is given here.

Legend:
MV4-11 [1] = test: Cytotoxicity against human MV4-11 cells measured after 72 hrs by spectrophotometer method; format: functional, cell-based; conditions: MV4-11, 72 h
Histone deacetylase 2 = Histone deacetylase 2 (Homo sapiens, UniProt Q92769); test: Inhibition of recombinant full length human HDAC2 expressed in SF9 baculovirus using FAM- labelled acetylated peptide as substrate measured by Electrophoretic mobility shift assay
Sequence of Histone deacetylase 2 (Q92769 whole entry): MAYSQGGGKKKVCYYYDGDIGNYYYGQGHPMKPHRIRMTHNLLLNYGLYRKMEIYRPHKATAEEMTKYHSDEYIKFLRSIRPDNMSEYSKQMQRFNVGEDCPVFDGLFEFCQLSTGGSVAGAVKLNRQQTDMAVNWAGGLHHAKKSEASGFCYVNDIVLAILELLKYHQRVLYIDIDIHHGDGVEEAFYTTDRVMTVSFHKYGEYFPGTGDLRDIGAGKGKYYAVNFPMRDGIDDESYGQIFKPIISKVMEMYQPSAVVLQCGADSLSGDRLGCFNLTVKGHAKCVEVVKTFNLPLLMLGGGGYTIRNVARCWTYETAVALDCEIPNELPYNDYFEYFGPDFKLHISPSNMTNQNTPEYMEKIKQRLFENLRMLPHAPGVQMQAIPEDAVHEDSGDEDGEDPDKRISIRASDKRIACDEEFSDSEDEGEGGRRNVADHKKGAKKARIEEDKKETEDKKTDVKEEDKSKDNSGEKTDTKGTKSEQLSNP

Histone deacetylase 4 = Histone deacetylase 4 (Homo sapiens, UniProt P56524); test: Inhibition of recombinant full length human HDAC4 expressed in SF9 baculovirus using FAM- labelled acetylated peptide as substrate measured by Electrophoretic mobility shift assay
Sequence of Histone deacetylase 4 (P56524 whole entry): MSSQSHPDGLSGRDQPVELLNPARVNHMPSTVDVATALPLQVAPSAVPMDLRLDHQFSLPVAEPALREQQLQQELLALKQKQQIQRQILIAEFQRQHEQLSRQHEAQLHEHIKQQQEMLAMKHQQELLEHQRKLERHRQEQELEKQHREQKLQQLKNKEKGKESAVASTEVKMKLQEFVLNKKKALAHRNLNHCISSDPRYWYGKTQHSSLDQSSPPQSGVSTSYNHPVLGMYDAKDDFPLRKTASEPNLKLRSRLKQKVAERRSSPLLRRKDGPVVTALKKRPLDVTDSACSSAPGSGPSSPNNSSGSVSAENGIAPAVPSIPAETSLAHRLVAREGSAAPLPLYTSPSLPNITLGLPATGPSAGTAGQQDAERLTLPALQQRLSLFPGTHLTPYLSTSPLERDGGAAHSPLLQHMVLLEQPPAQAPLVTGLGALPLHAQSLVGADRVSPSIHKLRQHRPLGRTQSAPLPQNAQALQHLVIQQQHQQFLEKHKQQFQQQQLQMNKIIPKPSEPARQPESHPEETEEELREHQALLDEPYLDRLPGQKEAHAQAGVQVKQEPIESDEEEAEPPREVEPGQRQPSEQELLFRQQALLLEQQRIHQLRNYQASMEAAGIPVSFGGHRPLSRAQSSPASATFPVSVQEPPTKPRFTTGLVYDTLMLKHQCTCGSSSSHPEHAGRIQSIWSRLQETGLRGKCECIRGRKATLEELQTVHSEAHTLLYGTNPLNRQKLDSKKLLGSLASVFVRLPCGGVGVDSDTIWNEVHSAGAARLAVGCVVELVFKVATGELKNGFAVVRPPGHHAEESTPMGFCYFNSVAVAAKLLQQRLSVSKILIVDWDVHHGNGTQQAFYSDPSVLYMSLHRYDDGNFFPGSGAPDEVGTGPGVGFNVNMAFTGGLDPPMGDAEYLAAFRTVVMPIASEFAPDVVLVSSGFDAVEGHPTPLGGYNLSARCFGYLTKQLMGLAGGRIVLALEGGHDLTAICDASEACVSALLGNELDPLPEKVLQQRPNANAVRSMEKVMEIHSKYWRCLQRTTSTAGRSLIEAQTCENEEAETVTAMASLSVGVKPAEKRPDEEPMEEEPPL

Histone deacetylase 7 = molecular target: T1, Histone deacetylase 7 (Homo sapiens, UniProt Q8WUI4); test: Inhibition of recombinant full length human HDAC7 expressed in SF9 baculovirus using FAM- labelled acetylated peptide as substrate measured by Electrophoretic mobility shift assay
T1 sequence (Q8WUI4 whole entry): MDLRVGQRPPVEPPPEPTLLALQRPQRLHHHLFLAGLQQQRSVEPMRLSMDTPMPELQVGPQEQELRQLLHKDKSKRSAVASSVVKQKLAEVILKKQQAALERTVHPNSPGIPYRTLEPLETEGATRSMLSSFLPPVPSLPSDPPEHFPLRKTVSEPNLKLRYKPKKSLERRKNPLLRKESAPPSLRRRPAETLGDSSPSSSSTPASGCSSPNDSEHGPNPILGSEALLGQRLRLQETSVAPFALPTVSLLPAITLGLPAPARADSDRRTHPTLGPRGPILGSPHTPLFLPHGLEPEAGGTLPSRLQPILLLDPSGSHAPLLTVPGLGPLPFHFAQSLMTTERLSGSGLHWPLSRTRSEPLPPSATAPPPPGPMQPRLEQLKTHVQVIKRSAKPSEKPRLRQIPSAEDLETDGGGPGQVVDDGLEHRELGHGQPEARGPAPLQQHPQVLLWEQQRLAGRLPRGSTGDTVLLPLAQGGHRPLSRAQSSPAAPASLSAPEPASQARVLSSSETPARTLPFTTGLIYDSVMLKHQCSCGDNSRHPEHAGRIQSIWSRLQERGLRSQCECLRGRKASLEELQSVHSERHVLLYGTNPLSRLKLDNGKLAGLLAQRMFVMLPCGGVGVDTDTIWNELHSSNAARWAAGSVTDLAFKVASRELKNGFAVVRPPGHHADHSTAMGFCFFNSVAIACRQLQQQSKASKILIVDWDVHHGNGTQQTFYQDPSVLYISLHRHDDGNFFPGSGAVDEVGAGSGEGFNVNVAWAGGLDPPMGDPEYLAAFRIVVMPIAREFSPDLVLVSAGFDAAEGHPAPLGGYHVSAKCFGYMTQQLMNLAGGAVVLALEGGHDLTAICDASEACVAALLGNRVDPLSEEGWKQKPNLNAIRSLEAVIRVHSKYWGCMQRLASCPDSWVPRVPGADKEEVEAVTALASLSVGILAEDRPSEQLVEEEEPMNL

Histone deacetylase 9 = Histone deacetylase 9 (Homo sapiens, UniProt Q9UKV0); test: Inhibition of recombinant full length human HDAC9 expressed in SF9 baculovirus using FAM- labelled acetylated peptide as substrate measured by Electrophoretic mobility shift assay
Sequence of Histone deacetylase 9 (Q9UKV0 whole entry): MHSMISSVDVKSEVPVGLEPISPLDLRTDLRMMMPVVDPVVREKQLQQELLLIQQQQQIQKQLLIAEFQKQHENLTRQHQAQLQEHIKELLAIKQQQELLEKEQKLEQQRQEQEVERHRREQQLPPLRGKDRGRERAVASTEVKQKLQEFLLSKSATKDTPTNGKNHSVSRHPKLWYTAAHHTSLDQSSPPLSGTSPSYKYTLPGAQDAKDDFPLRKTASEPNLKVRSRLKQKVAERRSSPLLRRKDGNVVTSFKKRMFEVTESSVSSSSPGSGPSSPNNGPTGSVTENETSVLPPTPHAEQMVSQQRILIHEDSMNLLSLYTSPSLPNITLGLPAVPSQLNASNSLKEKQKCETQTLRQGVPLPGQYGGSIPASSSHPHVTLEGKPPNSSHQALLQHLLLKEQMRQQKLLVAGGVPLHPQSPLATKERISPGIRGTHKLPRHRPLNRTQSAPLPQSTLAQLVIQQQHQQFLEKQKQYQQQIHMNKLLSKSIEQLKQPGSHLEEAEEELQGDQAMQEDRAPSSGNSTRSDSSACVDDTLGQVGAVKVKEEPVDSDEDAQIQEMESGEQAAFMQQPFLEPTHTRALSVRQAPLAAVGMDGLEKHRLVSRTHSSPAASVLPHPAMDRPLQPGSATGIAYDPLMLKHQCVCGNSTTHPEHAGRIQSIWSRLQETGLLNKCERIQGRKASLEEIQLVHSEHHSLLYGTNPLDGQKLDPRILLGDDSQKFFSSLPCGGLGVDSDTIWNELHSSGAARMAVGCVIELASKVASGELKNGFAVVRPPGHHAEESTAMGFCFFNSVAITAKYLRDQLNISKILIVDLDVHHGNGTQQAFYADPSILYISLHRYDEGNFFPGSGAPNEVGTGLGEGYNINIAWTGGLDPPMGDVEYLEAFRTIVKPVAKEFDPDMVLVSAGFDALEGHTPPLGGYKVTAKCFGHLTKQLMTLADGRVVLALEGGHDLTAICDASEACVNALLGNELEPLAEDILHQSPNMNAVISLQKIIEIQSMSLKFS

[2] = molecular target: T2, Protein deacetylase HDAC6 (Homo sapiens) (UniProt Q9UBN7); test: Inhibition of HDAC6 in human MV4-11 cells assessed as increase in acetylation of alpha tubulin at 0.5 uM measured after 6 hrs by Western blot assay relative to histone H4 acetylation; format: cell-based
T2 sequence (whole entry): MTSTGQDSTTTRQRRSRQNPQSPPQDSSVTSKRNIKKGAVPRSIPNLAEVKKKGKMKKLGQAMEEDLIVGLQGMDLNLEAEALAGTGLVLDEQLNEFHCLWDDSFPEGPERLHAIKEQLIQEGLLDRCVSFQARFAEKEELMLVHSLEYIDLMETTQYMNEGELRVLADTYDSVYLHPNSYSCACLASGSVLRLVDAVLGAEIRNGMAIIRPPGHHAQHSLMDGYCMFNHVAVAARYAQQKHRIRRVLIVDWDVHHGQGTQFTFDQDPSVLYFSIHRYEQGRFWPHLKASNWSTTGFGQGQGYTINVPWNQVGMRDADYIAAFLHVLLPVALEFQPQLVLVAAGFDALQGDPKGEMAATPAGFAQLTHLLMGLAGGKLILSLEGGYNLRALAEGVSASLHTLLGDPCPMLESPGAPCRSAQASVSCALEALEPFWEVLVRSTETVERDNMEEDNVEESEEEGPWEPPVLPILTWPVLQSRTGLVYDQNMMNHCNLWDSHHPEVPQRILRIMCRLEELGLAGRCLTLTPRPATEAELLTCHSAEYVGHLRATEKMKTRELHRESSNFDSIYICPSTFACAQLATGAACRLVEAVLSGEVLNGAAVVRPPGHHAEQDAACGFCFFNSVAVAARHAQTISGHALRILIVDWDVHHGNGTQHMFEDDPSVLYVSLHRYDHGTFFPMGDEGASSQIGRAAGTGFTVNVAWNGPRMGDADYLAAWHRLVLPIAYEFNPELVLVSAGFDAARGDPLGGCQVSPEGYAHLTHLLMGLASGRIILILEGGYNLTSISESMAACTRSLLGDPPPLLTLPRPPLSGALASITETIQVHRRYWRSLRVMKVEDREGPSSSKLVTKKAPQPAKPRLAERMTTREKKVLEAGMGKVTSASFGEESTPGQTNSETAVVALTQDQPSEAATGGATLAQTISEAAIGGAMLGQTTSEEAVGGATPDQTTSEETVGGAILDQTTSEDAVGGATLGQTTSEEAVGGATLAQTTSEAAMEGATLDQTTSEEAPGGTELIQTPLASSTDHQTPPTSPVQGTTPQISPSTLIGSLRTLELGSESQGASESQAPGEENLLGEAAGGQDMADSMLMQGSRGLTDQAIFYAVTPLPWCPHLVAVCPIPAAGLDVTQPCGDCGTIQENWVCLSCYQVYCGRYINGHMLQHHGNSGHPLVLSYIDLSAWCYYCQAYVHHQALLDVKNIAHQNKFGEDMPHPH
Method in brief: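 MV4-11 cells were exposed to a range of concentrations for 6 h. Protein extracts were run on SDS-PAGE and immunoblotted for acetylated α-tubulin, acetylated histone H3 and acetylated histone H4, with HSC70 as the loading reference. A representative blot of three independent experiments is shown.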

MV4-11 [3] = test: Induction of apoptosis in human MV4-11 cells assessed as early apoptotic cells at 4 microM measured after 18 hrs by Annexin V/Propidium iodide stain based Flow cytometry assay (reference value: 1.7%); format: functional
RPMI-8226 = test: Cytotoxicity against human RPMI-8226 cells measured after 72 hrs by spectrophotometer method; format: functional, cell-based; conditions: RPMI-8226, 72 h
HUVEC = test: Cytotoxicity against human HUVEC cells measured after 72 hrs by spectrophotometer method; format: cell-based
[4] = Toxicity in CD-1 mouse assessed as visible signs of toxicity at 20 mg/kg, po measured after 5 days; format: organism-based; conditions: in vivo, 120 h, time 5 day
[5] = molecular target: Class 1 histone deacetylase (Homo sapiens) (UniProt Q13547+O15379+Q92769+Q9BY41); test: Inhibition of HDAC class 1 in human HeLa cells assessed as acetylated H3 histone at 0.1 uM measured after 6 hrs by Immunofluorescent assay
Sequence of Class 1 histone deacetylase (Homo sapiens) (O15379 whole entry, looked up): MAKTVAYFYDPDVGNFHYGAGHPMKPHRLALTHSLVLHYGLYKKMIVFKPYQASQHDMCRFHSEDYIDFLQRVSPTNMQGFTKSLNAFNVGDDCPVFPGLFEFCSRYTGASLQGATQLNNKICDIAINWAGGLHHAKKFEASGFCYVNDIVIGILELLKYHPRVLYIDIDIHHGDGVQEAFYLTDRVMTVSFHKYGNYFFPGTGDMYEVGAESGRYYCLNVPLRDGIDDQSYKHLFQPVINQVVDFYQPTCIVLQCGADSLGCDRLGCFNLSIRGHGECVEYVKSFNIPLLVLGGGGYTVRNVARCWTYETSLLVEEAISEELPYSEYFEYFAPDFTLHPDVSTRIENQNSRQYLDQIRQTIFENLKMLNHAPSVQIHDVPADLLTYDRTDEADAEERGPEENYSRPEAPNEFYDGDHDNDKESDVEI
Sequence of Class 1 histone deacetylase (Homo sapiens) (Q13547 whole entry, looked up): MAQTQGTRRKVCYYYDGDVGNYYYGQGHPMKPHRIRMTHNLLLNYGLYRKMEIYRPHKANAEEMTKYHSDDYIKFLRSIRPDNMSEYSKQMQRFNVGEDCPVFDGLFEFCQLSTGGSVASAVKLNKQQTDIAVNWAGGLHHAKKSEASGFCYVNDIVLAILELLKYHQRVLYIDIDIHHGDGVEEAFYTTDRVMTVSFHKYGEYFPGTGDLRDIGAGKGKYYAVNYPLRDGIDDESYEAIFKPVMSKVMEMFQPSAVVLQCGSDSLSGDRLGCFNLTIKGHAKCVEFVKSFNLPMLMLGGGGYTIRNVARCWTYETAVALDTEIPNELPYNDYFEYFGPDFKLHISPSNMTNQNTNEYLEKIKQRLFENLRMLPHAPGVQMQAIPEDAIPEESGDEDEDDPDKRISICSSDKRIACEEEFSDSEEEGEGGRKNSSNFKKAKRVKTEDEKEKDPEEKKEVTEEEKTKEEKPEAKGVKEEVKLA
Sequence of Class 1 histone deacetylase (Homo sapiens) (Q92769 whole entry, looked up): as the sequence (Q92769 whole entry) above
Sequence of Class 1 histone deacetylase (Homo sapiens) (Q9BY41 whole entry, looked up): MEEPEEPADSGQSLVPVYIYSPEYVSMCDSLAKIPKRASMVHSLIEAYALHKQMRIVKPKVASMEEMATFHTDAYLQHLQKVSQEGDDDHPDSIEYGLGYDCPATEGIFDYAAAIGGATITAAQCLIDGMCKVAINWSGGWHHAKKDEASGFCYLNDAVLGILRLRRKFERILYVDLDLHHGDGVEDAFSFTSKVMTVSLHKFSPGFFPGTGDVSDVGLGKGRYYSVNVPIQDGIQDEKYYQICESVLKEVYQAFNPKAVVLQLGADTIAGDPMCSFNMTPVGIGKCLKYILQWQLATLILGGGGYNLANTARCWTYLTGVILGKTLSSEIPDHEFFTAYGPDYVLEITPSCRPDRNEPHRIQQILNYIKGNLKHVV

IC50 (Histone deacetylase 2): > 1000 nM
IC50 (Histone deacetylase 4): > 1000 nM
IC50 (Histone deacetylase 7): > 1000 nM
IC50 (Histone deacetylase 9): > 1000 nM
inhibition [2]: Active
inhibition [5]: inactive
SMILES: O=C(NO)c1ccc(CNC(=O)c2c(F)c(F)c(F)c(F)c2F)cc1
IC50 (MV4-11 [1]): 1850 nM
Activity (MV4-11 [3]): 18%
IC50 (RPMI-8226): 4940 nM
IC50 (HUVEC): 10300 nM
Activity [4]: Non-Toxic
